According to ChEMBL document CHEMBL2385053, “Novel isoquinoline derivatives as antimicrobial agents” (2013):

Tests used:
Staphylococcus aureus = test: Bactericidal activity against Staphylococcus aureus CECT 86 at 0.2 mg/disk after 24 hrs by paper disk-agar diffusion method; type: functional
In short: (§1)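 Each bacterial strain was taken from a 24-h culture on solid medium, reactivated in Nutrient Broth, and grown a further 24 h at 28 or 37 °C depending on the strain. 1 mL of suspension was mixed with 15 mL Plate Count Agar. Four 0.5 cm paper disks (0.2 mg/disk) were placed on the set agar. Controls were vehicle-only disks and tetracycline. Plates were incubated 24 h, dark, 28 or 37 °C. The inhibition zone was read in mm as the mean ± SE of three independent experiments.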

Escherichia coli [1] = test: Bactericidal activity against Escherichia coli CECT 100 at 0.2 mg/disk after 24 hrs by paper disk-agar diffusion method; type: functional; in short: as §1
Trichoderma viride = test: Fungicidal activity against Trichoderma viride CECT 2423 at 0.2 mg/disk after 72 hrs by paper disk-agar diffusion method; type: functional
In short: (§2)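 Fungi were grown on potato dextrose agar (PDA) for 7 days at 28 °C. Conidia were suspended to ~10⁶/mL in 0.05% Tween 80 in sterile water, and 1 mL was mixed into 15 mL PDA. Four 0.5 cm paper disks (0.2 mg/disk) were placed on the set agar. Controls were vehicle-only disks and benomyl at species-dependent doses. The inhibition zone was read in mm at 72 h as the mean ± SE of three independent experiments.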

Escherichia coli [2] = test: Bactericidal activity against Escherichia coli CECT 405 at 0.2 mg/disk after 24 hrs by paper disk-agar diffusion method; type: functional; in short: as §1
Aspergillus parasiticus = test: Fungicidal activity against Aspergillus parasiticus CECT 2681 at 0.2 mg/disk after 72 hrs by paper disk-agar diffusion method; type: functional; in short: as §2
Geotrichum candidum = test: Fungicidal activity against Geotrichum candidum CCM 245 at 0.2 mg/disk after 72 hrs by paper disk-agar diffusion method; type: functional; in short: as §2
Salmonella typhi [3] = test: Bactericidal activity against Salmonella typhi CECT 409 at 0.2 mg/disk after 24 hrs by paper disk-agar diffusion method; type: functional, Salmonella enterica subsp. enterica serovar Typhi
In short: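 Paper disk-agar diffusion, run in triplicate. 24-h culture reactivated in nutrient broth and grown a further 24 h at 28 or 37 °C by species. 1 mL suspension mixed into 15 mL plate count agar. Four 0.5 cm disks placed per plate, incubated 24 h in the dark. Inhibition zone (mm) reported as mean ± SE of three independent experiments; vehicle disks as negative control.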

[4] = system: Pectobacterium carotovorum; test: Bactericidal activity against Erwinia carotovora CECT 225 at 0.2 mg/disk after 24 hrs by paper disk-agar diffusion method; type: functional; in short: as §1
Enterococcus faecalis = test: Bactericidal activity against Enterococcus faecalis CECT 481 at 0.2 mg/disk after 24 hrs by paper disk-agar diffusion method; type: functional; in short: as §1
[5] = system: Phytophthora citrophthora; test: Fungicidal activity against Phytophthora citrophthora CECT 2353 at 0.2 mg/disk after 72 hrs by paper disk-agar diffusion method; type: functional; in short: as §2
Bacillus cereus = test: Bactericidal activity against Bacillus cereus CECT 148 at 0.2 mg/disk after 24 hrs by paper disk-agar diffusion method; type: functional; in short: as §1
Fusarium culmorum = test: Fungicidal activity against Fusarium culmorum CCM 172 at 0.2 mg/disk after 72 hrs by paper disk-agar diffusion method; type: functional; in short: as §2
Salmonella typhi [6] = test: Bactericidal activity against Salmonella typhi CECT 409 at 0.2 mg/disk after 24 hrs by paper disk-agar diffusion method relative to control; type: functional, Salmonella enterica subsp. enterica serovar Typhi
Escherichia coli [7] = test: Bactericidal activity against Escherichia coli CECT 405 at 0.2 mg/disk after 24 hrs by paper disk-agar diffusion method relative to control; type: functional
Escherichia coli [8] = test: Bactericidal activity against Escherichia coli CECT 100 at 0.2 mg/disk after 24 hrs by paper disk-agar diffusion method relative to control; type: functional

Structure (SMILES)	inhibition zone (IZ) (Staphylococcus aureus)	inhibition zone (IZ) (Escherichia coli [1])	inhibition zone (IZ) (Trichoderma viride)	inhibition zone (IZ) (Escherichia coli [2])	inhibition zone (IZ) (Aspergillus parasiticus)	inhibition zone (IZ) (Geotrichum candidum)	inhibition zone (IZ) (Salmonella typhi [3])	inhibition zone (IZ) [4]	inhibition zone (IZ) (Enterococcus faecalis)	inhibition zone (IZ) [5]	inhibition zone (IZ) (Bacillus cereus)	inhibition zone (IZ) (Fusarium culmorum)	Activity (Salmonella typhi [6])	Activity (Escherichia coli [7])	Activity (Escherichia coli [8])
COc1cc2c(cc1OC)C(CCCCCOC(=O)NCCc1ccccc1)N(C)CC2 (centres undefined)	14 mm	10.67 mm	0 mm	14 mm	0 mm	7.67 mm	13.5 mm	11 mm	13.67 mm	0 mm	10.17 mm	0 mm	–	–	–
COc1ccc(C(=O)OCCCCCC2c3cc(OC)c(OC)cc3CCN2C)cc1 (centres undefined)	11.33 mm	10.83 mm	5.5 mm	11.33 mm	0 mm	7.33 mm	–	10.33 mm	11.33 mm	0 mm	10.33 mm	5.5 mm	–	–	–
CCCCC1=[N+](C)CCc2cc(OC)c(OC)cc21	7 mm	0 mm	–	7 mm	–	–	6.75 mm	7 mm	7 mm	–	7 mm	–	–	–	–
CN(C)[C@@H]1C(O)=C(C(N)=O)C(=O)[C@@]2(O)C(O)=C3C(=O)c4c(O)cccc4[C@@](C)(O)[C@H]3C[C@@H]12 [TETRACYCLINE]	27 mm	25.67 mm	–	25.67 mm	–	–	24.33 mm	34.67 mm	31.17 mm	–	23.33 mm	–	–	–	–
COc1cc2c(cc1OC)C(CCCCCOC(=O)c1ccc(F)cc1)N(C)CC2 (centres undefined)	13.67 mm	14 mm	7 mm	13.67 mm	0 mm	7 mm	14.83 mm	13.5 mm	13.67 mm	0 mm	13 mm	8 mm	61%	–	–
COc1cc2c(cc1OC)C(CCCCCOC(=O)c1ccccc1)N(C)CC2 (centres undefined)	10.67 mm	11 mm	7.25 mm	9.83 mm	0 mm	6.75 mm	9.67 mm	12.17 mm	9.83 mm	0 mm	10.83 mm	7 mm	–	–	–
COc1cc2c(cc1OC)C(CCCCCOC(=O)c1ccc(Cl)cc1)N(C)CC2 (centres undefined)	12.67 mm	13.67 mm	9 mm	11.5 mm	0 mm	12.33 mm	–	12.67 mm	11.67 mm	10.33 mm	13 mm	6.67 mm	–	–	–
CCCCC1c2cc(OC)c(OC)cc2CCN1C (centres undefined)	6 mm	0 mm	0 mm	6 mm	0 mm	0 mm	6.25 mm	6 mm	7 mm	0 mm	6 mm	5.5 mm	–	–	–
COc1ccc(CCC(=O)OCCCCCC2c3cc(OC)c(OC)cc3CCN2C)cc1 (centres undefined)	7.83 mm	7 mm	6 mm	7.33 mm	0 mm	5.75 mm	8 mm	11.33 mm	7 mm	0 mm	8.5 mm	6.5 mm	–	–	–
COc1cc2c(cc1OC)C(CCCCCOC(=O)Nc1ccc(Cl)cc1)N(C)CC2 (centres undefined)	17.33 mm	13.17 mm	8.67 mm	17.33 mm	0 mm	10.33 mm	16.33 mm	12.5 mm	18 mm	0 mm	14.33 mm	7.33 mm	67%	68%	–
COc1cc2c(cc1OC)C(CCCCCOC(=O)CCc1ccc(Cl)cc1)N(C)CC2 (centres undefined)	8.67 mm	8.67 mm	9 mm	9.17 mm	0 mm	8.5 mm	8.17 mm	11 mm	8.33 mm	8.5 mm	11 mm	9.5 mm	–	–	–
COc1ccc(CCNC(=O)OCCCCCC2c3cc(OC)c(OC)cc3CCN2C)cc1 (centres undefined)	9 mm	10.67 mm	0 mm	13.33 mm	0 mm	7 mm	–	17 mm	11 mm	0 mm	12 mm	0 mm	–	–	–
COc1cc2c(cc1OC)C(CCCCCO)N(C)CC2 (centres undefined)	10.67 mm	16 mm	–	11.33 mm	–	–	12.33 mm	8 mm	10.33 mm	–	0 mm	–	–	–	62%
COC(=O)CCCCC1=[N+](C)CCc2cc(OC)c(OC)cc21	0 mm	0 mm	–	0 mm	–	–	0 mm	5.5 mm	0 mm	–	6.33 mm	–	–	–	–
COc1cc2c(cc1OC)C(CCCCCOC(=O)NCCc1ccc(Cl)cc1)N(C)CC2 (centres undefined)	16.33 mm	12.33 mm	7 mm	17.67 mm	0 mm	10 mm	–	18.33 mm	17 mm	6.25 mm	14.67 mm	15 mm	75%	75%	–
COC(=O)CCCCC1c2cc(OC)c(OC)cc2CCN1C (centres undefined)	5.5 mm	5.83 mm	–	0 mm	–	–	0 mm	0 mm	0 mm	–	6.33 mm	–	–	–	–
COc1cc2c(cc1OC)C(CCCCCOC(=O)NCCc1ccc(F)cc1)N(C)CC2 (centres undefined)	15.33 mm	11.33 mm	0 mm	16 mm	0 mm	7.67 mm	14.83 mm	11.67 mm	15 mm	0 mm	11.33 mm	0 mm	61%	62%	–
COc1cc2c(cc1OC)C(CCCCCOC(=O)CCc1ccccc1)N(C)CC2 (centres undefined)	9.67 mm	11.33 mm	8 mm	8.67 mm	0 mm	7.83 mm	–	10.67 mm	8.67 mm	6.67 mm	10.33 mm	6.33 mm	–	–	–
